# Measurements as given in publication PMC3941710 (Journal of medicinal chemistry, 2009).
# T1: human sex hormone binding globulin (SHBG) (Homo sapiens, UniProt P04278)
# T1 sequence (P04278 30-402): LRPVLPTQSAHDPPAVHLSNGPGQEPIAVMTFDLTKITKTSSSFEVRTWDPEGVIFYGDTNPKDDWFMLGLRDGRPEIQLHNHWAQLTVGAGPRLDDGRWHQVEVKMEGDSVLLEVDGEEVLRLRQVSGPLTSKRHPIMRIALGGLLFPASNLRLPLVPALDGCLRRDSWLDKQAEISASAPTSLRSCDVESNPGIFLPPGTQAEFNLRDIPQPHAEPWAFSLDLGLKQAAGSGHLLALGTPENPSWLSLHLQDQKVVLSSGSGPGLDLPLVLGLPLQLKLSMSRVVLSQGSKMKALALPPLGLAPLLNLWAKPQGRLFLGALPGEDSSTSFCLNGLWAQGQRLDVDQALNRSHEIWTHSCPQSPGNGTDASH
# B1: SHBG: Human SHBG (pure, lyophilized), injected ip alone as control or co-injected with 13 (protein, UniProt P04278 30-402, looked up)
# Sex hormone-binding globulin: T1 sequence (P04278 30-402)
# What was measured:
# [1] = biological target: T1, human sex hormone binding globulin (SHBG); assay: Binding to purified human SHBG; conditions: size-exclusion HPLC / ITLC
# Stability in PBS = type: physicochemical; conditions: PBS/CH3CN 10:1, pH 7.1, ambient temperature, up to 24 h
# [2] = system: LNCaP human prostate cancer cells; assay: Uptake and subcellular distribution in LNCaP cells; type: cell-based; conditions: proliferating LNCaP monolayer, 24 h exposure
# PC-3 cells = assay: Uptake of 8 in PC-3 cells with or without DHT at 4 °C; type: cell-based, human; conditions: 0.1 μCi/mL 8, 0.1 μM DHT, 16 h
# In short: (§1)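 Cells with very low or no AR expression. Non-radioactive DHT competitor was added before the radioiodinated test compound to block AR binding. Cells were grown with the test compound at 4 °C for 16 h and cellular retention was compared with DHT-free cells.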
# MCF-7 cells = assay: Uptake of 8 in MCF7 cells with or without DHT at 4 °C; type: cell-based, human; conditions: 0.1 μCi/mL 8, 0.1 μM DHT, 16 h
# In short: as §1
# [3] = system: intraperitoneal NIH:OVCAR-3 xenografts; assay: Biodistribution and imaging of 8 in athymic mice with ip NIH:OVCAR-3 xenografts; type: in vivo, mouse
# [4] = system: intraperitoneal NIH:OVCAR-3 xenografts; assay: Therapy with 8 in OVCAR-3-bearing athymic mice; type: in vivo, mouse
# [5] = Binding and stability in human serum
# [6] = Binding and stability in mouse serum
# [7] = Binding and stability in rabbit serum
# [8] = system: LNCaP human prostate cancer cells; assay: Cell survival of LNCaP cells; type: cell-based; conditions: 48 h, extracellular concentration 8 μCi/mL
# In short: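 LNCaP cells plated at 2000 cells/well, allowed to attach for 24 h, then given fresh charcoal–dextran-stripped medium containing radioactive test compound. Survival read by CellTiter-Fluor viability assay or CellTiter 96 AQueous One Solution proliferation assay.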
# [9] = system: intraperitoneal NIH:OVCAR-3 xenografts; type: in vivo, mouse
# [10] = system: intraperitoneal NIH:OVCAR-3 xenografts; assay: Fractionated therapy and biodistribution of 13 in OVCAR-3-bearing mice; type: in vivo, mouse
# [11] = Biodistribution of fractionated ip doses of 13 in healthy mice; type: in vivo, mouse; conditions: control (healthy) mice
# [12] = cell pellet, six fractionated ip treatments
# [13] = 13 (0.25 mCi) + SHBG therapy group, or SHBG only
molecule,measurement,setting,value
"C[C@]12CCC(=O)C[C@@H]1CC[C@@H]1[C@@H]2CC[C@]2(C)[C@@H](OC(=O)CCC(=O)O[C@H]3C[C@H](n4cc([125I])c(=O)[nH]c4=O)O[C@@H]3CO)CC[C@@H]12 [compound 8, 5-[^125I]Iodo-3′-O-(17β-succinyl-5α-androstan-3-one)-2′-deoxyuridine]",binding to pure SHBG isolated from human serum,[1],bind to pure SHBG isolated from human serum
same,stability in PBS,Stability in PBS,stable in PBS
same,Bmax (single cell-binding isotherm),[2],1.4 × 10^−6 pmol/cell
same,effect of DHT competitor on cellular retention,PC-3 cells,In neither PC-3 nor MCF-7 cells was the cellular retention of 8 influenced by the presence of competitor
same,effect of DHT competitor on cellular retention,MCF-7 cells,In neither PC-3 nor MCF-7 cells was the cellular retention of 8 influenced by the presence of competitor
same,peritoneal lavage radioactivity associated with OVCAR-3 cells,[3]; 24 h and later after ip administration,> 95%
same,uptake in uterus,[3]; 72 h after ip administration,up to 1 % ID/g
same,whole body radioactivity associated with the intraperitoneal tumor (ROI),[3]; 72 h after ip administration of 45 μCi 8,8.3% ± 2.1%
same,fraction of lavage radioactivity associated with cancer cells,[3]; 72 h after ip injection of 45 μCi 8,> 97%
same,radioactivity retained in tumors,"[4]; 12 days after the last of six therapeutic doses, decay corrected",~ 0.5 % ID/g
same,range of weight,[4]; [12],0.012 to 0.781 g
same,average cell pellet weight (g) (SEM),[4]; six fractionated ip treatments,0.380(0.111) g
same,^125I bound to DNA as share of total cell-associated radioactivity,[4]; tumors 12 days after the last of six doses,86.8% ± 7.4%
same,binding to SHBG in human serum,[5],bind to SHBG in rabbit and human serum
same,intact compound remaining,"[5]; human serum, after 60 min of incubation",> 91%
same,binding to mouse serum,[6],does not bind to mouse serum
same,time in which mouse serum degrades 8 to 1,"[6]; mouse serum, no SHBG",< 10 min
same,binding to SHBG in rabbit serum,[7],bind to SHBG in rabbit and human serum
same,intact compound remaining,"[7]; rabbit serum, after 60 min of incubation",> 84%
"C[C@]12CCC(=O)C[C@@H]1CC[C@@H]1[C@@H]2CC[C@]2(C)[C@@H](OC(=O)CCC(=O)O[C@H]3C[C@H](n4cc([125I])c(=O)[nH]c4=O)O[C@@H]3COP(=O)(O)O)CC[C@@H]12 [compound 13, 5-[^125I]Iodo-3′-O-(17β-succinyl-5α-androstan-3-one)-2′-deoxyuridin-5′-yl Monophosphate]",binding to pure SHBG isolated from human serum,[1],bind to pure SHBG isolated from human serum
same,stability in PBS,Stability in PBS,stable in PBS
same,cells dead,[8],Ninety percent
same,adverse effects from hematologic data,[9]; 0.25 mCi dose,no overt adverse effects
same,fold lower radioactivity in blood than in cancer cells,[9]; necropsy after bolus dose of 13,> 2.5 ×
same,"percent injected dose per gram of tissue, blood","[10]; OVCAR-3 mice, blood",0.003(0.0010) percent injected dose per gram of tissue
same,"percent injected dose per gram of tissue, heart","[10]; OVCAR-3 mice, heart",0.003(0.0004) percent injected dose per gram of tissue
same,"percent injected dose per gram of tissue, kidney","[10]; OVCAR-3 mice, kidney",0.013(0.0063) percent injected dose per gram of tissue
same,"percent injected dose per gram of tissue, large intestine","[10]; OVCAR-3 mice, large intestine",0.008(0.0009) percent injected dose per gram of tissue
same,"percent injected dose per gram of tissue, liver","[10]; OVCAR-3 mice, liver",0.017(0.0020) percent injected dose per gram of tissue
same,"percent injected dose per gram of tissue, lung","[10]; OVCAR-3 mice, lung",0.008(0.0018) percent injected dose per gram of tissue
same,"percent injected dose per gram of tissue, small intestine","[10]; OVCAR-3 mice, small intestine",0.011(0.0014) percent injected dose per gram of tissue
same,"percent injected dose per gram of tissue, spleen","[10]; OVCAR-3 mice, spleen",0.043(0.0103) percent injected dose per gram of tissue
same,"percent injected dose per gram of tissue, stomach","[10]; OVCAR-3 mice, stomach",0.009(0.0010) percent injected dose per gram of tissue
same,"percent injected dose per gram of tissue, tumor","[10]; OVCAR-3 mice, tumor",2.892(0.5317) percent injected dose per gram of tissue
same,"percent injected dose per gram of tissue, uterus","[10]; OVCAR-3 mice, uterus",0.027(0.0051) percent injected dose per gram of tissue
same,median weight,[10]; [12],0.064 g
same,range of weight,[10]; [12],0.044 to 0.076 g
same,average retention of ^125I in OVCAR-3 cells,[10]; fractionated ip doses,0.0124 ± 0.0024 cpm/cell
same,radioactivity of surviving cancer cells recovered with DNA,"[10]; fractionated ip doses, TCA precipitation",Virtually all radioactivity associated with surviving cancer cells was recovered with DNA
same,average cell pellet weight (g) (SEM),[10]; six fractionated ip treatments,0.061(0.006) g
same,"percent injected dose per gram of tissue, blood",[11]; blood,0.001(0.0001) percent injected dose per gram of tissue
same,"percent injected dose per gram of tissue, heart",[11]; heart,0.002(0.0003) percent injected dose per gram of tissue
same,"percent injected dose per gram of tissue, kidney",[11]; kidney,0.005(0.0005) percent injected dose per gram of tissue
same,"percent injected dose per gram of tissue, large intestine",[11]; large intestine,0.005(0.0009) percent injected dose per gram of tissue
same,"percent injected dose per gram of tissue, liver",[11]; liver,0.006(0.0005) percent injected dose per gram of tissue
same,"percent injected dose per gram of tissue, lung",[11]; lung,0.004(0.0007) percent injected dose per gram of tissue
same,"percent injected dose per gram of tissue, small intestine",[11]; small intestine,0.006(0.0016) percent injected dose per gram of tissue
same,"percent injected dose per gram of tissue, spleen",[11]; spleen,0.025(0.0025) percent injected dose per gram of tissue
same,"percent injected dose per gram of tissue, stomach",[11]; stomach,0.007(0.0002) percent injected dose per gram of tissue
same,"percent injected dose per gram of tissue, uterus",[11]; uterus,0.015(0.0011) percent injected dose per gram of tissue
same,binding to SHBG in human serum,[5],bind to SHBG in rabbit and human serum
same,binding to mouse serum,[6],appears to bind to some unidentified component of mouse serum
same,binding to SHBG in rabbit serum,[7],bind to SHBG in rabbit and human serum
"CCOC(=O)CCC(=O)O[C@H]1C[C@H](n2cc([125I])c(=O)[nH]c2=O)O[C@@H]1CO [compound 17, 5-[^125I]Iodo-3′-O-succinyl-2′-deoxyuridine Ethyl Ester]",binding to pure SHBG isolated from human serum,[1],"Neither the control reagent 17 nor compound 20, which is the metabolite of 13, binds to SHBG or to any component of analyzed sera"
"O=c1[nH]c(=O)n([C@H]2C[C@H](O)[C@@H](COP(=O)(O)O)O2)cc1[125I] [compound 20, 5-[^125I]Iodo-2′-deoxyuridine-5′-monophosphate]",binding to pure SHBG isolated from human serum,[1],"Neither the control reagent 17 nor compound 20, which is the metabolite of 13, binds to SHBG or to any component of analyzed sera"
same,intact compound remaining,"[6]; mouse serum, after 60 min of incubation",does not survive incubation in mouse serum
B1,hematocrit (Ht),[9]; [13],51.4 ± 1.6
same,hemoglobin (Hb),[9]; [13],11.5 ± 1.3
same,average weight of solid tumors,[9]; 13 + SHBG or SHBG only,1.9 ± 0.8 g
